From ChEMBL document CHEMBL1123422, “1-Ethyl-7-[3-[(ethylamino)methyl]-1-pyrrolidinyl]-6,8-difluoro-1,4- dihydro-4-oxo-3-quinoline-carboxylic acid. New quinolone antibacterial with potent gram-positive activity” (1986)
Converted amounts (≈) assume the structure as drawn.

Columns and labels:
Enterococcus faecalis = test: Compound was tested for inhibition of the […] organism Streptococcus faecalis MGH-2; type: functional
Procedure, shortened: (§1)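 MICs read in standard microdilution (microtitration) format against a panel of 10 bacterial organisms; values in µg/mL.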

[1] = molecular target: DNA gyrase (Escherichia coli) (UniProt P0AES6+P0AES4); test: Inhibition of DNA gyrase of Escherichia coli H560 cells
Procedure, shortened: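 DNA gyrase purified from Escherichia coli H560 cells. Cleavage assay: drug-gyrase-DNA complex denatured, converting closed circular DNA to linear DNA. Linear DNA resolved by gel electrophoresis and stained with ethidium bromide. Value is the minimum drug concentration (µg/mL) giving linear DNA at an intensity relative to oxolinic acid at 10 µg/mL. Aqueous drug stocks made up in 0.1 N NaOH or KOH.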

Streptococcus pneumoniae = test: Compound was tested for inhibition of the […] organism Streptococcus pneumoniae SV-1; type: functional; procedure, shortened: as §1
Escherichia coli [2] = test: Compound was tested for inhibition of the gram-negative organism Escherichia coli H560; type: functional; procedure, shortened: as §1
Streptococcus pyogenes = test: Compound was tested for inhibition of the […] organism Streptococcus pyogenes C203.; type: functional; procedure, shortened: as §1
Pseudomonas aeruginosa = test: Compound was tested for inhibition of the gram-negative organism Pseudomonas aeruginosa UI-18; type: functional; procedure, shortened: as §1
Escherichia coli [3] = test: Compound was tested for inhibition of the gram-negative organism Escherichia coli vogel; type: functional; procedure, shortened: as §1
Enterobacter cloacae = test: Compound was tested for inhibition of the gram-negative organism […] HA 2646; type: functional
Mus musculus [4] = test: Compound was evaluated for protective dose against the […] UC-76 lethal infection following po administration in mouse; type: functional; details: read-out: PD50
Procedure, shortened: (§2)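 Acute lethal systemic infection in female Charles River CD-1 mice (18–22 g), challenged intraperitoneally with an estimated 100 median lethal dose in 5% hog gastric mucin. Single doses in a twofold rising series were given with the challenge, sc as aqueous solution or po by gavage in 5% gum acacia. PD50 (mg/kg) was estimated by log probit from survival of eight mice per dose.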

Staphylococcus aureus [5] = test: Compound was tested for inhibition of the […] organism […] H228.; type: functional; procedure, shortened: as §1
Mus musculus [6] = test: Compound was evaluated for protective dose against the […] UC-76 lethal infection following sc administration in mouse; type: functional; details: read-out: PD50; procedure, shortened: as §2
Providencia rettgeri = test: Compound was tested for inhibition of the gram-negative organism Providencia rettgeri H1771; type: functional; procedure, shortened: as §1
Staphylococcus aureus [7] = test: Compound was tested for inhibition of the […] organism […] UC-76.; type: functional; procedure, shortened: as §1
Klebsiella pneumoniae = test: Compound was tested for inhibition of the gram-negative organism Klebsiella pneumoniae MGH-2; type: functional; procedure, shortened: as §1
Mus musculus [8] = test: Compound was evaluated for protective dose against the Escherichia coli vogel lethal infection following peroral administration in mouse; type: functional; details: po, read-out: PD50; procedure, shortened: as §2
Mus musculus [9] = test: Compound was evaluated for protective dose against the Escherichia coli vogel lethal infection following sc administration in mouse; type: functional; details: read-out: PD50; procedure, shortened: as §2
Mus musculus [10] = test: Compound was evaluated for protective dose against the Streptococcus pneumoniae SV-1 lethal infection following po administration; type: functional; details: read-out: PD50
Procedure, shortened: (§3)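 Female Charles River CD-1 mice (18–22 g) were challenged intraperitoneally with an estimated 100 median lethal dose in tryptic soy broth. Single doses, in a twofold rising series, were given at the same time as challenge: subcutaneously as aqueous solution, or orally by gavage in 5% gum acacia. Survival in groups of eight mice per dose gave PD50 (mg/kg) by log probit.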

Mus musculus [11] = test: Compound was evaluated for protective dose against Streptococcus pneumoniae SV-1 lethal infection following sc administration; type: functional; details: read-out: PD50; procedure, shortened: as §3

Structure (SMILES)	MIC (Enterococcus faecalis) [µg/mL]	Min concentration [1] [µg/mL]	MIC (Streptococcus pneumoniae) [µg/mL]	MIC (Escherichia coli [2]) [µg/mL]	MIC (Streptococcus pyogenes) [µg/mL]	MIC (Pseudomonas aeruginosa) [µg/mL]	MIC (Escherichia coli [3]) [µg/mL]	MIC (Enterobacter cloacae) [µg/mL]	ED50 (Mus musculus [4]) [mg/kg]	MIC (Staphylococcus aureus [5]) [µg/mL]	ED50 (Mus musculus [6]) [mg/kg]	MIC (Providencia rettgeri) [µg/mL]	MIC (Staphylococcus aureus [7]) [µg/mL]	MIC (Klebsiella pneumoniae) [µg/mL]	ED50 (Mus musculus [8]) [mg/kg]	ED50 (Mus musculus [9]) [mg/kg]	ED50 (Mus musculus [10]) [mg/kg]	ED50 (Mus musculus [11]) [mg/kg]
CCn1cc(C(=O)O)c(=O)c2cc(F)c(N3CCC(CN)C3)cc21 (stereo not given)	0.8 (≈ 2.4 µM)	3	0.2 (≈ 0.6 µM)	0.4 (≈ 1.2 µM)	0.2 (≈ 0.6 µM)	1.6 (≈ 4.8 µM)	0.8 (≈ 2.4 µM)	1.6 (≈ 4.8 µM)	> 50	1.6 (≈ 4.8 µM)	6	6.3 (≈ 18.9 µM)	0.05 (≈ 0.15 µM)	3.1 (≈ 9.3 µM)	> 100	25	–	–
CCn1cc(C(=O)O)c(=O)c2cc(F)c(N3CCC(CNC)C3)cc21 (stereo not given)	1.6 (≈ 4.61 µM)	–	0.2 (≈ 0.576 µM)	0.2 (≈ 0.576 µM)	0.1 (≈ 0.288 µM)	1.6 (≈ 4.61 µM)	0.2 (≈ 0.576 µM)	1.6 (≈ 4.61 µM)	> 50	0.8 (≈ 2.3 µM)	8	6.3 (≈ 18.1 µM)	0.013 (≈ 0.0374 µM)	1.6 (≈ 4.61 µM)	> 100	18	> 100	> 25
CCn1cc(C(=O)O)c(=O)c2cc(F)c(N3CCC(CN)C3)c(F)c21 (stereo not given)	0.1 (≈ 0.285 µM)	0.5	0.2 (≈ 0.569 µM)	0.1 (≈ 0.285 µM)	0.1 (≈ 0.285 µM)	0.8 (≈ 2.28 µM)	0.1 (≈ 0.285 µM)	0.2 (≈ 0.569 µM)	–	0.1 (≈ 0.285 µM)	–	0.4 (≈ 1.14 µM)	0.1 (≈ 0.285 µM)	0.4 (≈ 1.14 µM)	90	1.2	100	5
CCNCC1CCN(c2cc3c(cc2F)c(=O)c(C(=O)O)cn3CC)C1 (stereo not given)	0.2 (≈ 0.553 µM)	2.5	0.2 (≈ 0.553 µM)	0.1 (≈ 0.277 µM)	0.1 (≈ 0.277 µM)	1.6 (≈ 4.43 µM)	0.1 (≈ 0.277 µM)	0.2 (≈ 0.553 µM)	35	0.2 (≈ 0.553 µM)	3	1.6 (≈ 4.43 µM)	0.05 (≈ 0.138 µM)	0.4 (≈ 1.11 µM)	> 100	15	–	–
CCn1cc(C(=O)O)c(=O)c2cc(F)c(N3CCC(CNC)C3)c(F)c21 (stereo not given)	0.1 (≈ 0.274 µM)	0.5	0.1 (≈ 0.274 µM)	0.2 (≈ 0.547 µM)	0.1 (≈ 0.274 µM)	1.6 (≈ 4.38 µM)	0.4 (≈ 1.09 µM)	0.4 (≈ 1.09 µM)	–	0.2 (≈ 0.547 µM)	–	0.8 (≈ 2.19 µM)	0.1 (≈ 0.274 µM)	0.8 (≈ 2.19 µM)	6.9	1.9	37	11
CNn1cc(C(=O)O)c(=O)c2cc(F)c(N3CCN(C)CC3)cc21 [AMIFLOXACIN]	3.1 (≈ 9.27 µM)	–	12.5 (≈ 37.4 µM)	0.025 (≈ 0.0748 µM)	12.5 (≈ 37.4 µM)	0.8 (≈ 2.39 µM)	0.1 (≈ 0.299 µM)	–	–	1.6 (≈ 4.79 µM)	–	0.2 (≈ 0.598 µM)	0.4 (≈ 1.2 µM)	0.2 (≈ 0.598 µM)	4.5	1	> 100	> 25
O=C(O)c1cn(C2CC2)c2cc(N3CCNCC3)c(F)cc2c1=O [CIPROFLOXACIN]	0.8 (≈ 2.41 µM)	0.5	–	0.025 (≈ 0.0754 µM)	0.8 (≈ 2.41 µM)	0.4 (≈ 1.21 µM)	–	–	9.5	3.1 (≈ 9.36 µM)	3	0.1 (≈ 0.302 µM)	0.2 (≈ 0.604 µM)	0.1 (≈ 0.302 µM)	1.2	0.25	> 100	18
